What was measured:
[1] = target: T1, Metabotropic glutamate receptor 5 (Homo sapiens, UniProt P41594); test: Negative allosteric modulation of human mGluR5 expressed in HEK293 cells assessed as calcium mobilization by FLIPR assay; type: functional, cell-based
Target sequence in this assay (P41594 whole entry): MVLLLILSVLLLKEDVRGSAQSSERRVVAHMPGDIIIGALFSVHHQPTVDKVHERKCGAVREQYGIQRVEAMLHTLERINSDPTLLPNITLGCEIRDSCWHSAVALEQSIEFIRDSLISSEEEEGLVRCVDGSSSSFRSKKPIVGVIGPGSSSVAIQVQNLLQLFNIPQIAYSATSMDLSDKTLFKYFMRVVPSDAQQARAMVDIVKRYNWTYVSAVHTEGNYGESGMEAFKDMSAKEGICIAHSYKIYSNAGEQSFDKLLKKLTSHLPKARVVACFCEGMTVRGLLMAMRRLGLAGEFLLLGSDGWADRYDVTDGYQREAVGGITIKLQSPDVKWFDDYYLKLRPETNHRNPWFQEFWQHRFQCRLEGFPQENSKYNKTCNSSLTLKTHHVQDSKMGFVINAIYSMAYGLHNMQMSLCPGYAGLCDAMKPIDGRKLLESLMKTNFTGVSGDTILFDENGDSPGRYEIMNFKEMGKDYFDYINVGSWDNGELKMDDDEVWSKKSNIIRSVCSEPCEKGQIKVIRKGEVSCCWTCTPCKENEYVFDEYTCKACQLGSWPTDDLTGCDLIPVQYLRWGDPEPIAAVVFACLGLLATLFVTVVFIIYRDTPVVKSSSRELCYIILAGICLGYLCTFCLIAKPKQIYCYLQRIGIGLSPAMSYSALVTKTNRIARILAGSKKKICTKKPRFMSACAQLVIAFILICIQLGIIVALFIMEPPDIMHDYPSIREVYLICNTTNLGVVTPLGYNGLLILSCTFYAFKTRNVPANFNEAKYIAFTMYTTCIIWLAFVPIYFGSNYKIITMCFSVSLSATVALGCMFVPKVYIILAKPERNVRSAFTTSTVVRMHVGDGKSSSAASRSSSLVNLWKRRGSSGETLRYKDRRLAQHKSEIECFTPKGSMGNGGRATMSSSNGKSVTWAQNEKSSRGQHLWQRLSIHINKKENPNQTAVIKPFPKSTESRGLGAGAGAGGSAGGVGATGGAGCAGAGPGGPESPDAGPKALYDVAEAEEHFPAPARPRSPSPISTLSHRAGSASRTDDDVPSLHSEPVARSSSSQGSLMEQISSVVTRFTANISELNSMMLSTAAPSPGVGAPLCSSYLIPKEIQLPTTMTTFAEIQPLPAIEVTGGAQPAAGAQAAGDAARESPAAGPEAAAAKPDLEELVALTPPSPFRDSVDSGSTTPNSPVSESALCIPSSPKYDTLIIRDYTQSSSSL

[2] = Half life in rat liver microsomes
[3] = Half life in human liver microsomes
[4] = Half life in mouse liver microsomes
Mus musculus = test: Antidepressant activity in ICR mouse assessed as decrease in immobility time at 10 mg/kg, po administered 1 hr before test measured for 4 mins following training for 2 mins by forced swimming test; type: functional; design: scale not given: the % may be the effect or the level left
Method in brief: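 Mouse forced swim test: ICR mice dosed orally 1 h before testing; 2 min training, then immobility duration recorded over 4 min. Activity expressed as % decrease in immobility duration. Mean ± SEM, n = 8; Dunnett's multiple comparisons after one-way ANOVA (p < 0.05).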

[5] = Half life in rat plasma; type: ADME, cell-free
[6] = target: T1, Metabotropic glutamate receptor 5; test: Negative allosteric modulation of human mGluR5 expressed in HEK293 cells assessed as calcium mobilization at 2 uM by FLIPR assay; type: functional, cell-based
Target sequence in this assay (P41594 21-1212 limits assumed): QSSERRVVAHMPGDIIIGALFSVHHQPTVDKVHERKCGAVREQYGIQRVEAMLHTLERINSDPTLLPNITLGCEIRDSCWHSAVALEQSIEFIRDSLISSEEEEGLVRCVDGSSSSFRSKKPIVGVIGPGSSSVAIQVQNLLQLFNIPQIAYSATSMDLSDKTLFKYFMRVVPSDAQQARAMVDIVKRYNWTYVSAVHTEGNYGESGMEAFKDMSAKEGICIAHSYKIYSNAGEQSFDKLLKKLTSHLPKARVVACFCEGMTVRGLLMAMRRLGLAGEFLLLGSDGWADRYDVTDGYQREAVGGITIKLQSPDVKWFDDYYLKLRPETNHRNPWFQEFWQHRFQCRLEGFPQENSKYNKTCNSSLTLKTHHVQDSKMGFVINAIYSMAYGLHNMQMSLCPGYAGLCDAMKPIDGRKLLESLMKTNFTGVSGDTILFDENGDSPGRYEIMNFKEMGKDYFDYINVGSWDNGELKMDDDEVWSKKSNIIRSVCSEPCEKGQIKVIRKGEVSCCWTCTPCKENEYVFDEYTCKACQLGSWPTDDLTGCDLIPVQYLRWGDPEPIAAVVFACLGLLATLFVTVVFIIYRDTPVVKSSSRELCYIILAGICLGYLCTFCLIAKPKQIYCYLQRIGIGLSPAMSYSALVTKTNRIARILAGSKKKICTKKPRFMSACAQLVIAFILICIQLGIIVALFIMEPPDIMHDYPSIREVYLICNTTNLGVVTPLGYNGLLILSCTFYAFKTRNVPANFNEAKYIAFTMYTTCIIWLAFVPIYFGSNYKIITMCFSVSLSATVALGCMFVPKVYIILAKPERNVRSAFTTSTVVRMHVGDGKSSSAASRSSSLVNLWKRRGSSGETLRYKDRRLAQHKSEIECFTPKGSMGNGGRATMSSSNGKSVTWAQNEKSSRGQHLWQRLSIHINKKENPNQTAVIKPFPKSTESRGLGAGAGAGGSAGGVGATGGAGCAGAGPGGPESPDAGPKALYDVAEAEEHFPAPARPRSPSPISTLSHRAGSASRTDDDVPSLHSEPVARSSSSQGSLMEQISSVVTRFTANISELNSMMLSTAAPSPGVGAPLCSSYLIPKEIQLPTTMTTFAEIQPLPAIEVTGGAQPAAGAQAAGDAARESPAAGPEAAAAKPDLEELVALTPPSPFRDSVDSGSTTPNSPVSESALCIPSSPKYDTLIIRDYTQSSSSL

Structure (SMILES) | IC50 [1] [nM] | half-life ([2]; liver microsomes) [h] | half-life ([3]; liver microsomes) [h] | half-life ([4]; liver microsomes) [h] | other results
Cc1nc(C(=O)Nc2cccc(C#N)n2)c(C)n1-c1ccc(F)cc1 | 77 | – | – | – | –
Cc1cccc(NC(=O)c2nc(C)n(-c3ccc(F)c(Cl)c3)c2C)n1 | 14.5 | – | – | – | half-life ([2]; microsomes): 1.45 h; half-life ([3]; microsomes): 1.27 h; half-life ([4]; microsomes): 1.17 h
Cc1ccnc(NC(=O)c2nn(C)c(-c3ccc(F)cc3)c2C)c1 | 82.3 | – | – | – | half-life ([2]; microsomes): 1.98 h; half-life ([3]; microsomes): 1.52 h; half-life ([4]; microsomes): 0.167 h
Cc1nc(C(=O)Nc2cccc(C(F)(F)F)n2)c(C)n1-c1ccc(F)cc1 | 173 | 1.2 | 3.27 | 2.63 | –
Cc1cccc(NC(=O)c2nn(C)c(-c3ccc(Cl)cc3)c2C)n1 | 3.8 | – | – | – | Activity (Mus musculus): 51.4%
Cc1cccc(NC(=O)c2nn(C)c(-c3ccc(C(F)(F)F)cc3)c2C)n1 | 38 | > 5 | > 5 | 3.23 | Activity (Mus musculus): 18.5%
COc1ccc(-n2c(C)nc(C(=O)Nc3cccc(C)n3)c2C)cc1 | 147 | – | – | – | –
Cc1cccc(NC(=O)c2nc(C)n(-c3ccc(Cl)cc3)c2C)n1 | 17.1 | – | – | – | half-life ([2]; microsomes): 0.983 h; half-life ([3]; microsomes): 0.9 h; half-life ([4]; microsomes): 1.35 h
Cc1cccc(NC(=O)c2nn(C)c(OC3CCCCC3)c2C)n1 | 92 | – | – | – | –
Cc1c(C(=O)Nc2ccnc(F)c2)nn(C)c1-c1ccc(F)cc1 | 41.6 | 1.9 | > 5 | > 5 | Activity (Mus musculus): 15.5%
Cc1nc(C#Cc2cccnc2)cs1 | – | – | – | – | Activity (Mus musculus): 14%
O=C(Nc1cc(Cl)ccc1O)c1noc2c1CCC2 | 373 | – | – | – | –
Cc1nc(NC(=O)c2nc(C)n(-c3ccc(F)cc3)c2C)ccc1F | 139 | 0.733 | 1 | 1.43 | –
Cc1ccc(-c2c(C)c(C(=O)Nc3cccc(C)n3)nn2C)cc1 | 5.3 | – | – | – | Activity (Mus musculus): 30.8%
Cc1nc(NC(=O)c2nn(C)c(-c3ccc(F)cc3)c2C)ccc1F | 28 | – | – | – | half-life ([2]; microsomes): 2.77 h; half-life ([3]; microsomes): 3.55 h; half-life ([4]; microsomes): 1.65 h
Cc1ccc(NC(=O)c2nn(C)c(-c3ccc(F)cc3)c2C)nc1 | 90.8 | 1.12 | 0.433 | 0.217 | –
Cc1c(C(=O)Nc2cc(Cl)ccn2)nn(C)c1-c1ccc(F)cc1 | 195 | – | – | – | half-life ([2]; microsomes): 2.38 h; half-life ([3]; microsomes): 2.1 h; half-life ([4]; microsomes): 0.4 h
Cc1cccc(NC(=O)c2nn(C)c(-c3ccc(F)c(F)c3)c2C)n1 | 4.3 | – | – | – | Activity (Mus musculus): 58.8%; half-life ([2]; microsomes): 2.48 h; half-life ([3]; microsomes): 0.767 h; half-life ([4]; microsomes): 0.7 h
Cc1c(C(=O)Nc2ccnc(Cl)c2)nn(C)c1-c1ccc(F)cc1 | 56.3 | – | – | – | Activity (Mus musculus): 39.1%; half-life ([2]; microsomes): 2.68 h; half-life ([3]; microsomes): > 5 h; half-life ([4]; microsomes): > 5 h
Cc1c(C(=O)Nc2cccc(C(F)(F)F)n2)nn(C)c1-c1ccc(F)cc1 | 130 | 0.967 | 4.48 | 1.63 | –
Cc1cnc(NC(=O)c2nn(C)c(-c3ccc(F)cc3)c2C)s1 | 2700 | – | – | – | –
Cc1cccc(NC(=O)c2nn(C)c(-c3cc(F)cc(F)c3)c2C)n1 | 5.3 | 1.07 | 0.533 | 0.3 | –
Cc1cccc(NC(=O)c2nn(C)c(C3CCCCC3)c2C)n1 | 25 | 0.133 | 1.38 | 0.467 | –
Cc1cccc(NC(=O)c2cc(-c3ccccc3)n(C)n2)n1 | 95 | – | – | – | half-life [5]: < 1 h
Cc1cccc(NC(=O)c2nn(C)c(-c3ccncc3)c2C)n1 | 71 | – | – | – | half-life ([2]; microsomes): 0.617 h; half-life ([3]; microsomes): 0.7 h; half-life ([4]; microsomes): 0.133 h
Cc1cccc(NC(=O)c2nn(C)c(OC3CCNCC3)c2C)n1 | – | – | – | – | inhibition [6]: 5.6%
Cc1cccc(NC(=O)c2nn(C)c3c2CCCC3)n1 | 27 | – | – | – | –
Cc1cccc(NC(=O)c2nn(C)c(-c3ccc(F)cc3F)c2C)n1 | 3.7 | 1.27 | 1.12 | 0.633 | Activity (Mus musculus): 25.7%

Source: ChEMBL document CHEMBL2346654, “Discovery of biological evaluation of pyrazole/imidazole amides as mGlu5 receptor negative allosteric modulators” (Bioorg Med Chem Lett, 2013)
